Laboratory results: ChEMBL document CHEMBL3526119, “Effect of the CYP2C8 genotype on the pharmacokinetics and pharmacodynamics of repaglinide” (Drug Metab Dispos, 2011)

Columns and labels:
Format in all cases: ADME, organism-based
[1] = system: Homo sapiens; assay: Mean change in blood glucose concentration in healthy white human plasma SLCO1B1 521CC/CYP2C8*3/*3 combined genotype at 2 mg, po; details: in vivo
Summary of the method: (§1)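 Venous blood glucose was read at each blood sampling time after a single oral 2 mg dose, with fasting up to 6 h. […] Maximal change is the largest change from baseline. Mean change is the average difference between values up to 6 h post-dose and baseline.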

[2] = species on record: Homo sapiens; assay: Maximal change in blood glucose concentration in healthy human plasma with SLCO1B1 521TT genotype at 0.5 mg
[3] = Oral bioavailability in human; details: in vivo
[4] = Tmax in healthy white human at 2 mg, po; details: in vivo
[5] = Tmax in healthy white human with CYP2C8*1/*1 genotype at 2 mg, po; details: in vivo
[6] = Tmax in healthy white human with CYP2C8*1/*3 genotype at 2 mg, po; details: in vivo
[7] = Tmax in healthy white human with CYP2C8*3/*3 genotype at 2 mg, po; details: in vivo
[8] = system: Homo sapiens; assay: Maximal change in insulin concentration in healthy white human plasma with CYP2C8*1/*3 genotype at 2 mg, po up to 6 hrs; details: in vivo
Summary of the method: (§2)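 Plasma insulin was sampled up to 6 h after a single oral 2 mg dose, with subjects fasting. It was measured by solid-phase enzyme-labelled chemiluminescent immunometric assay, calibration range 2–300 mU/l. Maximal change is the largest change from the baseline concentration within 6 h.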

[9] = system: Homo sapiens; assay: Maximal change in insulin concentration in healthy white human plasma with CYP2C8*3/*3 genotype at 2 mg, po up to 6 hrs; details: in vivo; summary of the method: as §2
[10] = system: Homo sapiens; assay: Maximal change in blood glucose concentration in healthy white human plasma at 2 mg, po up to 6 hrs; details: in vivo; summary of the method: as §1
[11] = system: Homo sapiens; assay: Maximal change in blood glucose concentration in healthy white human plasma with CYP2C8*1/*3 genotype at 2 mg, po up to 6 hrs; details: in vivo; summary of the method: as §1
[12] = AUC (0 to infinity) in healthy white human with SLCO1B1 521TT/CYP2C8*1/*1 combined genotype at 2 mg, po; parameters: dose 2 mg, route oral, time infinity; details: plasma
Summary of the method: (§3)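 Healthy Caucasians genotyped for CYP2C8*3 and SLCO1B1 521T>C were given a single oral 2 mg dose of repaglinide, and alcohol, caffeine and grapefruit were withheld. Plasma was sampled before dosing and at 15 times from 0.25 to 24 h. Drug was measured by LC-MS/MS against diclofenac internal standard, linear 0.098–79.139 µg/L. Noncompartmental analysis: Cmax taken as observed; AUC by linear/log-linear trapezoidal rule extrapolated to infinity.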

[13] = Cmax in healthy white human with SLCO1B1 521TT/CYP2C8*1/*1 combined genotype at 2 mg, po; parameters: dose 2 mg, route oral; details: in vivo; summary of the method: as §3
[14] = system: Homo sapiens; assay: Mean change in blood glucose concentration in healthy white human plasma SLCO1B1 521TT/CYP2C8*1/*1 combined genotype at 2 mg, po; details: in vivo
Summary of the method: (§4)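 Single 2 mg oral dose in healthy Caucasian volunteers genotyped for CYP2C8*3, with SLCO1B1 521T>C also typed. […] Mean change is the average difference between values up to 6 h post-dose and baseline. Fasting lasted to 6 h. Mean with 95% CI or SD by genotype group.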

[15] = system: Homo sapiens; assay: Mean change in insulin concentration in healthy white human plasma with SLCO1B1 521TC/CYP2C8*1/*1 combined genotype at 2 mg, po; details: in vivo
Summary of the method: (§5)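 Healthy Caucasians got a single 2 mg oral dose and were genotyped for CYP2C8*3 and SLCO1B1 521T>C. Plasma insulin was sampled from pre-dose to 6 h and measured by solid-phase enzyme-labelled chemiluminescent immunometric assay (calibration 2–300 mU/l). Mean change is the average of post-dose values minus baseline up to 6 h, summarised per genotype group.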

[16] = Cmax in healthy white human with SLCO1B1 521TT/CYP2C8*1/*3 combined genotype at 2 mg, po; parameters: dose 2 mg, route oral; details: in vivo; summary of the method: as §3
[17] = system: Homo sapiens; assay: Mean change in insulin concentration in healthy white human plasma with SLCO1B1 521TT/CYP2C8*1/*3 combined genotype at 2 mg, po; details: in vivo; summary of the method: as §5
[18] = AUC (0 to infinity) in healthy white human with SLCO1B1 521TC/CYP2C8*1/*3 combined genotype at 2 mg, po; parameters: dose 2 mg, time infinity, route oral; details: plasma; summary of the method: as §3
[19] = AUC (0 to infinity) in healthy white human with SLCO1B1 521CC/CYP2C8*1/*3 combined genotype at 2 mg, po; parameters: dose 2 mg, time infinity, route oral; details: plasma; summary of the method: as §3
[20] = system: Homo sapiens; assay: Mean change in blood glucose concentration in healthy white human plasma SLCO1B1 521CC/CYP2C8*1/*3 combined genotype at 2 mg, po; details: in vivo; summary of the method: as §1
[21] = Cmax in healthy white human with SLCO1B1 521TT/CYP2C8*3/*3 combined genotype at 2 mg, po; parameters: dose 2 mg, route oral; details: in vivo; summary of the method: as §3
[22] = system: Homo sapiens; assay: Maximal change in insulin concentration in healthy white human plasma at 2 mg, po up to 6 hrs; details: in vivo; summary of the method: as §2
[23] = AUC (0 to infinity) in healthy white human at 2 mg, po; parameters: dose 2 mg, time infinity, route oral; details: plasma; summary of the method: as §3
[24] = AUC (0 to infinity) in healthy white human with CYP2C8*1/*1 genotype at 2 mg, po; parameters: dose 2 mg, time infinity, route oral; details: plasma; summary of the method: as §3
[25] = Cmax in healthy white human with CYP2C8*1/*1 genotype at 2 mg, po; parameters: dose 2 mg, route oral; details: in vivo; summary of the method: as §3
[26] = Cmax in healthy white human with CYP2C8*3/*3 genotype at 2 mg, po; parameters: dose 2 mg, route oral; details: in vivo; summary of the method: as §3
[27] = Oral clearance in healthy white human at 2 mg, po; details: in vivo
Summary of the method: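 Repaglinide was assayed by LC-MS/MS with diclofenac internal standard (LLOQ 0.098 µg/L). Noncompartmental analysis gave AUC by linear/log-linear trapezoidal rule extrapolated to infinity. Weight-adjusted oral clearance = dose/(AUC × body weight).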

[28] = Terminal half life in healthy white human at 2 mg, po; details: in vivo, read-out: beta t1/2 (converted)
Summary of the method: (§6)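 Single oral 2 mg dose; plasma sampled pre-dose and from 0:15 to 24 h post-dose (15 samples). Repaglinide measured by LC-MS/MS with diclofenac internal standard; calibration 0.098–79.139 µg/L. Noncompartmental analysis; AUC by linear/log-linear trapezoidal rule extrapolated to infinity. Reported as mean with 95% CI for all subjects and for each CYP2C8*3 genotype group.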

[29] = Terminal half life in healthy white human with CYP2C8*1/*1 genotype at 2 mg, po; details: in vivo, read-out: beta t1/2 (converted); summary of the method: as §6
[30] = Terminal half life in healthy white human with CYP2C8*1/*3 genotype at 2 mg, po; details: in vivo, read-out: beta t1/2 (converted); summary of the method: as §6
[31] = Terminal half life in healthy white human with CYP2C8*3/*3 genotype at 2 mg, po; details: in vivo, read-out: beta t1/2 (converted); summary of the method: as §6
[32] = system: Homo sapiens; assay: Mean change in blood glucose concentration in healthy white human plasma SLCO1B1 521TT/CYP2C8*3/*3 combined genotype at 2 mg, po; details: in vivo; summary of the method: as §4
[33] = AUC (0 to infinity) in healthy white human with SLCO1B1 521TC/CYP2C8*3/*3 combined genotype at 2 mg, po; parameters: dose 2 mg, route oral, time infinity; details: plasma; summary of the method: as §3
[34] = system: Homo sapiens; assay: Mean change in insulin concentration in healthy white human plasma with SLCO1B1 521TC/CYP2C8*3/*3 combined genotype at 2 mg, po; details: in vivo; summary of the method: as §5
[35] = Cmax in healthy white human with SLCO1B1 521CC/CYP2C8*3/*3 combined genotype at 2 mg, po; parameters: dose 2 mg, route oral; details: in vivo; summary of the method: as §3
[36] = system: Homo sapiens; assay: Mean change in insulin concentration in healthy white human plasma with SLCO1B1 521CC/CYP2C8*3/*3 combined genotype at 2 mg, po; details: in vivo; summary of the method: as §5

Activity [1]: -0.8 mM
Activity [2]: 1.9 mM
bioavailability [3]: 60%
Tmax [4]: 0.8 h
Tmax [5]: 0.8 h
Tmax [6]: 0.8 h
Tmax [7]: 0.9 h
Activity [8]: 17.3 mU/L
Activity [9]: 8.3 mU/L
Activity [10]: -1.69 mM
Activity [11]: -1.83 mM
AUC(0-inf) [12]: 92.3 ng·h/mL
Cmax [13]: 52.5 ng/mL
Activity [14]: -0.4 mM
Activity [15]: 5.7 mU/l
Cmax [16]: 57 ng/mL
Activity [17]: 5.6 mU/l
AUC(0-inf) [18]: 77.2 ng·h/mL
AUC(0-inf) [19]: 18.2 ng·h/mL
Activity [20]: -0.2 mM
Cmax [21]: 36.6 ng/mL
Activity [22]: 18.8 mU/L
AUC(0-inf) [23]: 97.4 ng·h/mL
AUC(0-inf) [24]: 106 ng·h/mL
Cmax [25]: 60.3 ng/mL
Cmax [26]: 38.5 ng/mL
CL/F [27]: 7.67 mL/min/kg
half-life [28]: 1.3 h
half-life [29]: 1.2 h
half-life [30]: 1.3 h
half-life [31]: 1.3 h
Activity [32]: -0.1 mM
AUC(0-inf) [33]: 23.4 ng·h/mL
Activity [34]: 1.5 mU/l
Cmax [35]: 67.9 ng/mL
Activity [36]: 6.1 mU/l
Compound: CCOc1cc(CC(=O)N[C@@H](CC(C)C)c2ccccc2N2CCCCC2)ccc1C(=O)O [REPAGLINIDE]
